Laboratory results: ChEMBL document CHEMBL1134289, “5-(Tryptophyl)amino-1,3-dioxoperhydropyrido[1,2-c]pyrimidine-based potent and selective CCK(1) receptor antagonists: structure-activity relationship studies on the central 1,3-dioxoperhydropyrido[1,2-c]pyrimidine scaffold” (J Med Chem, 2001)

Legend:
Rattus norvegicus = species: Rattus norvegicus; test: Inhibition of amylase release stimulated by CCK-8 (0.1 nM) in dispersed rat pancreatic acini; format: functional
Outline: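 Acini prepared by collagenase digestion (two 6-min incubations, 37 °C) in HEPES buffer pH 7.4, then suspended in buffer with theophylline, SBTI and BSA. Incubated 30 min at 37 °C under O2 with shaking, CCK-8 0.1 nM plus increasing compound levels. Released amylase taken as percent of acinar content; inhibition computed relative to vehicle and CCK-8 alone. Three to six experiments, in duplicate.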

[1] = biological target: T1, Gastrin/cholecystokinin type B receptor (Rattus norvegicus, UniProt P30553); test: Inhibition of [3H]pCCK-8 binding to cholecystokinin type B receptor of rat cerebral cortex; format: tissue-based
T1 sequence (P30553 whole entry): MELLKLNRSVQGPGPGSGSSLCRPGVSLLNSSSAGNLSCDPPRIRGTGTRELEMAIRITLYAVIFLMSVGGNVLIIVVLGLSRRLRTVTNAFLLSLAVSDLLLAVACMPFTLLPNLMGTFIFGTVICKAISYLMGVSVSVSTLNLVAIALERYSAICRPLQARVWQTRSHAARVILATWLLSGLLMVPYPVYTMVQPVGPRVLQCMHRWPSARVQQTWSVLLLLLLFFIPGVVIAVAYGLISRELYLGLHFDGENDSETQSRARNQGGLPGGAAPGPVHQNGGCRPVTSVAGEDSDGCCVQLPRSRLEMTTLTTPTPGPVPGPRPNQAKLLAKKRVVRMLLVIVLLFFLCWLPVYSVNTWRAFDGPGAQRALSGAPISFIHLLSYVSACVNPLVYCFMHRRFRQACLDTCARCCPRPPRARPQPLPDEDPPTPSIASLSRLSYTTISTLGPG

[2] = biological target: T2, Cholecystokinin receptor type A (Rattus norvegicus, UniProt P30551); test: Inhibition of [3H]pCCK-8 binding to cholecystokinin type A receptor of rat pancreas
T2 sequence (P30551 whole entry): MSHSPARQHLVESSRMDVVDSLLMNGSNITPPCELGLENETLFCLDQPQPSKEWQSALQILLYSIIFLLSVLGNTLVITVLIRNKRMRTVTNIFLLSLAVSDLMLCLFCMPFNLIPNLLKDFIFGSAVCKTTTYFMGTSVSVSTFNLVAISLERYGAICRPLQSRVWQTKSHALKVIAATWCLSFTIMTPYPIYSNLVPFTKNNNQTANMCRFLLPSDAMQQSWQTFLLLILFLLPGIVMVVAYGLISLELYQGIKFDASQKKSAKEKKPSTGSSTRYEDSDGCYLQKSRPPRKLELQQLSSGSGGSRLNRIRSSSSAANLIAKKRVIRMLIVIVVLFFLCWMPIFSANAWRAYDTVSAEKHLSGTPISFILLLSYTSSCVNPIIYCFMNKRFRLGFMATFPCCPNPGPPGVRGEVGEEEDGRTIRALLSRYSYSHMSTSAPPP
Outline: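 Rat pancreas homogenized in Pipes-HCl pH 6.5 with 30 mM MgCl2, centrifuged twice at 50000g, 4 °C. Membranes (0.2 mg protein/tube) incubated with 0.5 nM [3H]pCCK-8 plus bacitracin and SBTI (0.2 mg/mL each), 120 min, 25 °C. Seven test concentrations in triplicate; mean of at least three experiments.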

[3] = biological target: T1, Gastrin/cholecystokinin type B receptor; test: Inhibition of [3H]pCCK-8 specific binding to cholecystokinin type B receptor in rat cerebral cortex; format: tissue-based
Outline: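 Rat cerebral cortex homogenized in 50 mM Tris-HCl pH 7.4 with 5 mM MgCl2, centrifuged twice at 100000g, 4 °C. Membranes (0.45 mg protein/tube) incubated with 1 nM [3H]pCCK-8 and bacitracin 0.2 mg/mL, 60 min, 25 °C. Nonspecific binding defined by 1 µM CCK-8. Seven test concentrations in triplicate; at least three experiments.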

| Compound | IC50 (Rattus norvegicus) | IC50 [1] | IC50 [2] | IC50 [3] |
| --- | --- | --- | --- | --- |
| CC(C)(C)OC(=O)N[C@@H](Cc1c[nH]c2ccccc12)C(=O)N[C@H]1CCCN2C(=O)N(Cc3ccccc3)C(=O)C[C@H]12 | 77 nM | – | – | – |
| CC(C)(C)OC(=O)N[C@@H](Cc1c[nH]c2ccccc12)C(=O)N[C@H]1CCCN2C(=O)N(Cc3ccccc3)C(=S)C[C@H]12 | 23 nM | > 10000 nM | – | – |
| CC(C)(C)OC(=O)N[C@@H](Cc1c[nH]c2ccccc12)C(=O)N[C@@H]1CCCN2CN(Cc3ccccc3)CC[C@@H]12 | – | > 10000 nM | > 1000 nM | – |
| CC(C)(C)OC(=O)N[C@@H](Cc1c[nH]c2ccccc12)C(=O)N[C@H]1CCCN2CN(Cc3ccccc3)C(=O)C[C@H]12 | – | > 10000 nM | > 1000 nM | – |
| CC(C)(C)OC(=O)N[C@@H](Cc1c[nH]c2ccccc12)C(=O)N[C@H]1CCCN2C(=S)N(Cc3ccccc3)C(=S)C[C@H]12 | – | > 10000 nM | 900 nM | – |
| CC(C)(C)OC(=O)N[C@@H](Cc1c[nH]c2ccccc12)C(=O)N[C@@H]1CCCN2C(=S)N(Cc3ccccc3)C(=S)C[C@@H]12 | 62 nM | > 10000 nM | 1.34 nM | – |
| CC(C)(C)OC(=O)N[C@@H](Cc1c[nH]c2ccccc12)C(=O)N[C@@H]1CCCN2CN(Cc3ccccc3)C(=O)C[C@@H]12 | – | > 10000 nM | > 1000 nM | – |
| CC(C)(C)OC(=O)N[C@@H](Cc1c[nH]c2ccccc12)C(=O)N[C@@H]1CCCN2C(=O)N(Cc3ccccc3)C(=S)C[C@@H]12 | 4.3 nM | > 10000 nM | 2.83 nM | – |
| CO[C@@H]1C[C@H]2[C@H](NC(=O)[C@H](Cc3c[nH]c4ccccc34)NC(=O)OC(C)(C)C)CCCN2C(=O)N1Cc1ccccc1 | – | > 10000 nM | 370 nM | – |
| CC(C)(C)OC(=O)N[C@@H](Cc1c[nH]c2ccccc12)C(=O)N[C@@H]1CCCN2C(=O)N(Cc3ccccc3)CC[C@@H]12 | – | > 10000 nM | > 1000 nM | – |
| CC(C)(C)OC(=O)N[C@@H](Cc1c[nH]c2ccccc12)C(=O)N[C@@H]1CCCN2C(=S)N(Cc3ccccc3)C(=O)C[C@@H]12 | 33 nM | > 10000 nM | 0.09 nM | – |
| CC(C)(C)OC(=O)N[C@@H](Cc1c[nH]c2ccccc12)C(=O)N[C@H]1CCCN2C(=S)N(Cc3ccccc3)C(=O)C[C@H]12 | – | > 10000 nM | 825 nM | – |
| CC(C)(C)OC(=O)N[C@@H](Cc1c[nH]c2ccccc12)C(=O)N[C@@H]1CCCN2C(=O)N(Cc3ccccc3)C(=O)C[C@@H]12 [IQM-95333] | 0.64 nM | – | – | > 10000 nM |
